Data on six compounds can be found in BindingDB's records for doi:10.1021/jm201131n (Academia Sinica, 2011).

For experiment [1], the target named is T1, Glutathione S-transferase A2 (Homo sapiens, UniProt P09210).
T1 sequence (P09210 whole entry): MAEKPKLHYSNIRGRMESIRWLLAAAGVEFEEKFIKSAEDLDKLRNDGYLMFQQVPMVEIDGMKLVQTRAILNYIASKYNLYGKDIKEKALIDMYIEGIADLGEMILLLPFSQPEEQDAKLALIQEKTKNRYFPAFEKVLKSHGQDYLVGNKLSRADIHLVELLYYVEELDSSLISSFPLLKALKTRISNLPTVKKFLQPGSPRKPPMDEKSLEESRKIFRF
Kind of experiment: Inhibition of human GSTA2 using GSH as substrate after 3 mins by spectrophotometry. In outline: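 Human GST enzyme preincubated with inhibitor (0–200 μM) in 100 mM potassium phosphate pH 6.5 at 37 °C (GSTM1 at 32 ng). Reaction started with GSH (final 2 mM) and followed at 340 nm for 3 min. IC50 by nonlinear regression, mean ± SEM, n = 3. Percent inhibition at 100 μM is not corrected for glutathione conjugate formation.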

Experiment [2] deals with Glutathione S-transferase P (Homo sapiens, UniProt P09211). Description: Inhibition of human GSTP1-1 using GSH as substrate after 3 mins by spectrophotometry.
Chain of Glutathione S-transferase P (P09211 whole entry): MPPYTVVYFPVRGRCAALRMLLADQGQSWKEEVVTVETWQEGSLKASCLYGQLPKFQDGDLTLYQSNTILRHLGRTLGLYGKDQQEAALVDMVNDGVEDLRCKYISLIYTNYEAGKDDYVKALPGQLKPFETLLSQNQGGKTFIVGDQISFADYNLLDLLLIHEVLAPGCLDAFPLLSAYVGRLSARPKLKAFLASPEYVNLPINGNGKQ

The compound `CO[C@]1(C)O[C@H]2[C@H](O)C(C=O)CC(=O)[C@@H]2O[C@@]1(C)OC` (stereo partly specified) yielded an IC50 in experiment [1] of more than 100 µM.
`CC(=O)OCC1CC(O)[C@H](O)C(=O)C1=O` (stereo partly specified): the IC50 in experiment [2] and in experiment [1] was more than 100 µM each time.
As for `CO[C@@H]1CC(COC(C)=O)C(=O)C(=O)[C@H]1O` (stereo partly specified), the IC50 in experiment [2] and in experiment [1] was more than 100 µM throughout.
In the case of `CC(=O)OCC1C[C@@H](O)[C@H](O)C(=O)C1=O` (stereo partly specified), the concentration for half-maximal inhibition (IC50) in experiment [2] and in experiment [1] was more than 100 µM each time.
With `CO[C@H]1CC(COC(C)=O)C(=O)C(=O)[C@H]1O` (stereo partly specified), the IC50 in experiment [2] and in experiment [1] was more than 100 µM throughout.
For the compound `CC(=O)OCC1C[C@H](O)[C@H](O)C(=O)C1=O` (stereo partly specified), the IC50 in experiment [2] and in experiment [1] was more than 100 µM throughout.

The term IC50 denotes the point on the concentration scale where inhibition reaches its midpoint. Higher therefore signals weaker potency in that assay.
